Compounds with a hit are over-represented: about 2.7% of the library has one in this group of screens.
OXTR agonist: human OXTR agonists, primary screen, fluorescence, CHO-OTR cells, Fluo-8 calcium; Oxytocin receptor (Homo sapiens), P30559; Fluo-8 calcium fluorescence; normalized: DMSO 0%, oxytocin 100%; activation, % at 3 µM; 0.32% of 320,000 active;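 active = activation above the mean of all tested compounds plus 3 SD, cutoff set per screening run, cut at about 20% in these data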;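 note: peak over basal fluorescence ratio from a 100 s FLIPR kinetic read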
Target sequence (P30559 whole entry, looked up): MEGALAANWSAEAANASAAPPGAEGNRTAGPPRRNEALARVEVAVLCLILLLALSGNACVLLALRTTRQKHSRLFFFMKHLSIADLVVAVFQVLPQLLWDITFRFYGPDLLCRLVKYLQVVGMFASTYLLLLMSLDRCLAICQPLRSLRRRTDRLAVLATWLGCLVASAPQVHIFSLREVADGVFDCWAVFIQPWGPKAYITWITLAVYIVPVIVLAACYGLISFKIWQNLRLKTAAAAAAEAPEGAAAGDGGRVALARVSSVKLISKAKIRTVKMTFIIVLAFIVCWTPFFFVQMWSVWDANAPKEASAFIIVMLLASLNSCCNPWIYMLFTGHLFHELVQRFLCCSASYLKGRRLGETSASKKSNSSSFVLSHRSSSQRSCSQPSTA
CHO parental Ca: ATP-evoked calcium signal inhibitors, parental CHO, primary screen, counter-screen for OX1R antagonist project, cell-based, fluorescence, Fluo-8 calcium dye; parental CHO-K1, ATP-induced calcium, Fluo-8 fluorescence; inhibition, % at 5.6 µM; 0.63% of 330,000 active; AID 463079, 2010;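 active = inhibition above that plate's mean sample inhibition plus 3 SD, cut at about 26% in these data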
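Assay system – parental CHO cells · Reagent – ATP stimulus · Detection – intracellular calcium via Fluo-8 no-wash fluorescent dye · Evaluation – percent inhibition of ATP-evoked calcium rise, normalized to controls · Controls – ATP wells versus no-ATP DMSO wells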
V1R ag counter: agonists of human V1a receptor, primary screen, counter-screen for OXTR agonist project, fluorescence, CHO-V1R cells; 0.25% of 320,000 active; Fluo-8 calcium fluorescence, agonist mode; 0% DMSO, 100% 3 nM vasopressin; activation, % at 3 µM; AID 2797, 2010; Vasopressin V1a receptor (Homo sapiens), P37288;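 active = activation above the mean activation of all tested compounds plus 3 SD, per screening run, cut at about 20% in these data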;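 note: signal is peak over basal fluorescence ratio across a 100 second FLIPR read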
OX1R antag-1: OX1R (HCRTR1) antagonists, primary screen, fluorescence, CHO/OX1R cells, Fluo-8 calcium, orexin A; Orexin/Hypocretin receptor type 1 (Homo sapiens), O43613; Fluo-8 calcium fluorescence; inhibition, % at 5 µM; 0.43% of 330,000 active; AID 434989, 2010;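 active = inhibition above its plate's threshold, mean inhibition of all tested compounds on the plate plus 3 SD, cut at about 37% in these data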
OX1R antag-2: antagonists of human orexin 1 receptor (OX1R). Orexin/Hypocretin receptor type 1 (Homo sapiens), O43613. OX1R-expressing cells, FRET antagonist read-out. inhibition, % at 6.6 µM. 1.8% of 330,000 active; in the data active = inhibition mostly above about 38%, no sharp cut-off; inactive = mostly below about 40%
OXTR potentiate: human OXTR potentiators, primary screen, fluorescence, CHO-OTR cells, Fluo-8 calcium; AID 2445, 2010; 0.061% of 320,000 active; Oxytocin receptor (Homo sapiens), P30559; Fluo-8 calcium fluorescence, potentiator mode; 0% = oxytocin EC15, 100% = EC100; activation, % at 3 µM;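 active = activation above that plate's cutoff, the mean activation of tested compounds plus 3 SD, cut at about 6.6% in these data, passing the limit was not always enough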
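System: human OTR in CHO cells; Also added: sub-maximal oxytocin, roughly EC15; Timing: compound 6 min at room temperature before oxytocin, 100 s read; Technique: Fluo-8 intracellular calcium fluorescence, ex 470-495, em 515-575 nm; Controls: oxytocin EC15 low and EC100 high; Replication: singlicate.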
OX1R HTRF conf: OX1R (HCRTR1) antagonists, confirmation, cell-based, HTRF; shares compounds with OX1R antag-2; OX1R-expressing cells, HTRF antagonist assay; inhibition, % at 6.6 µM; 49% of 1,800 active; AID 492964, 2010; in the data active = inhibition above about 55%;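 note: CHO cells expressing OX1R stimulated with orexin A at about EC80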
CHO-K1 HTRF: signal inhibition in parental CHO-K1 cells, counter-screen for OX1R antagonist project, cell-based, HTRF | 48% of 1,800 active | HTRF counterscreen | inhibition, % at 6.6 µM | AID 493232, 2011 | shares compounds with OX1R antag-2; in the data active = inhibition above about 17%
Each line names hits and unclear results; the compound was inactive in the other large screens (follow-up assays come after a bar, where shown).

c1ccc(-c2cnn3nnnc3n2)cc1	OX1R antag-2 active | OX1R HTRF conf 71.2 | CHO-K1 HTRF 115.1
COc1ccc(NC(=O)/C=C/c2c(Cl)nc3ccccn23)cc1	OX1R antag-2 111.2 | OX1R HTRF conf 95.9 | CHO-K1 HTRF 16.9
COCCCNC(=O)c1cc2c(=O)n3cccc(C)c3nc2n(C(C)C)c1=N	OX1R antag-2 81.4 | OX1R HTRF conf inactive | CHO-K1 HTRF 37.6
Cc1ccc(S(=O)(=O)c2nnn3c2nc(NCCCN2CCCC2=O)c2ccccc23)cc1C	none
Cc1cc(C)nc(SCC(=O)c2cc3ccccc3oc2=O)n1	none
NC(=O)C1CCN(C(=O)C2CC(=O)N(Cc3ccccc3)C2)CC1 (stereo unspecified)	none
CCC(=O)N1CCN(c2ccc(NC(=O)c3cc4ccccc4o3)cc2Cl)CC1	OX1R antag-2 81.2 | OX1R HTRF conf inactive | CHO-K1 HTRF inactive
Cc1noc(/C=C/c2cccnc2)c1[N+](=O)[O-]	OX1R antag-2 79 | OX1R HTRF conf 68 | CHO-K1 HTRF 84
O=C(O)c1cccc(NC(=O)c2cccc(S(=O)(=O)N3CCc4ccccc43)c2)c1	none
CCN(CC)C(=O)CS(=O)(=O)CC(=O)Nc1cc(OCCOC)c(Cl)cc1Cl	none
CCCCN1C=CC(=C2N=c3cccc([N+](=O)[O-])c3=N2)C=C1	OX1R antag-2 157 | OX1R HTRF conf 59 | CHO-K1 HTRF 100
O=C1c2ccccc2S(=O)(=O)c2cc(C(=O)N3CCCC3)ccc21	OX1R antag-2 103.7 | OX1R HTRF conf inactive | CHO-K1 HTRF 69.0
CCOC(=O)c1c(C)[nH]c(C(=O)OCC(=O)Nc2cc(C)nn2-c2ccccc2)c1C	none
Cc1cc(C)c2nc(N3CCN(C(=O)c4ccco4)CC3)sc2c1	OX1R antag-2 82 | OX1R HTRF conf inactive | CHO-K1 HTRF inactive
O=C(N/N=C/c1cn(-c2ccccc2)nc1-c1ccc(F)cc1)c1ccc2c(c1)OCO2	none
CNc1ccccc1C(=O)OCC(=O)c1ccccc1	none
O=C(N=Nc1c(O)[nH]c2ccccc12)c1cccc(S(=O)(=O)Nc2ccccc2Cl)c1	OX1R antag-2 84 | OX1R HTRF conf 92 | CHO-K1 HTRF inactive
COc1ccccc1/C=N/N1C(=O)c2cccc3cccc(c23)C1=O	OX1R antag-2 96.7 | OX1R HTRF conf inactive | CHO-K1 HTRF 55.0
CCn1c(C)c(C(=O)O)c2cc(OC)c3ccccc3c21	OX1R antag-2 99.5 | OX1R HTRF conf 89.2 | CHO-K1 HTRF inactive
O=C(CN1C(=O)c2ccccc2S1(=O)=O)Nc1ncc(Cl)cc1Cl	none
O=C(O)CC1SC(=O)N(CC(=O)c2ccccc2)C1=O (stereo unspecified)	none
N#Cc1ncc(-c2ccc3c(c2)OCCOCCOCCOCCOCCO3)nc1C#N	OX1R antag-2 109 | OX1R HTRF conf inactive | CHO-K1 HTRF inactive
CC(=O)N1C(=O)N(C(C)=O)C2C1N(C)C(=O)N2C(C)=O (stereo unspecified)	none
NC(=O)NOCc1ccc(Cl)cc1Cl	none
